Bioassay records as filed in PubChem BioAssay.
Shown are actives, neighbours in structure and some others; about 3.7% of the full set was active somewhere.
hERG protect: shields human hERG channel from block by proarrhythmic agents. Q12809. 310,000 tested, 0.51% active. activation (rescue from dofetilide block), less the hit threshold, % at 10 µM. AID 1511. CHO-hERG, FluxOR thallium flux, dofetilide IC70 present;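 active means activation above the mean of controls blocked by dofetilide plus 5 SD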;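 further: thallium influx through hERG after potassium depolarization seen as dye fluorescence rise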
KCNQ1 block: blocks the human KCNQ1 potassium channel | AID 2642 | B-score at 10 µM | 310,000 tested, 1.3% active | P51787 | CHO-K1 KCNQ1, FluxOR thallium flux fluorescence; stronger effect = higher value;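 active means compounds whose thallium flux B-score, printed positive for inhibition, exceeds three library SD while starting fluorescence stays within three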;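 further: channel opened by potassium depolarization with thallium stimulus after 20 min compound exposure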
Target sequence (P51787 whole entry, looked up): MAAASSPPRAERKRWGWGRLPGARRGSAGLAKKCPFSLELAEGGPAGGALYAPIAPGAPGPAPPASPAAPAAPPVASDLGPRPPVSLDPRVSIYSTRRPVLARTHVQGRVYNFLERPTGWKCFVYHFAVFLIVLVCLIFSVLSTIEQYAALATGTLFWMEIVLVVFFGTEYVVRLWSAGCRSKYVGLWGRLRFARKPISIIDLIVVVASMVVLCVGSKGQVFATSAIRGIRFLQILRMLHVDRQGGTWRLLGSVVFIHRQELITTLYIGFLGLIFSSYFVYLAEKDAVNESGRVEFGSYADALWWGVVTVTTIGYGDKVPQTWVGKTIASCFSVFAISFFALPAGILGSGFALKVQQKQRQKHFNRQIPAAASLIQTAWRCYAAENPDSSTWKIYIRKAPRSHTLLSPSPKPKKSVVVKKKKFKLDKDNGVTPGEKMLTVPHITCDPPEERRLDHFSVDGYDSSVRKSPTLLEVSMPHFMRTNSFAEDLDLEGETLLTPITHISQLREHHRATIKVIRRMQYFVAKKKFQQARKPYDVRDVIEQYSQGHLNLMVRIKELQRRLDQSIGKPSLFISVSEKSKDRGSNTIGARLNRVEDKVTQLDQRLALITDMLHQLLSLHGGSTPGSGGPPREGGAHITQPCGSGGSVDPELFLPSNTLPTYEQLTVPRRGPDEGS
KCNK9 inh: blocks the human KCNK9 two-pore domain potassium channel; AID 488922; 310,000 tested, 1.2% active; B-score at 10 µM; HEK293 KCNK9, FluxOR thallium flux fluorescence; stronger effect = lower value; Q9NPC2;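 active means ratio B-score over 3 SD below the library mean, with starting fluorescence within 5 SD of its mean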;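 further: negative B-score means less thallium flux so channel inhibition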
KCNQ1 act: potentiators or activators of human KCNQ1 potassium channel. P51787. CHO-K1 KCNQ1, thallium flux FluxOR fluorescence; stronger effect = higher value. B-score at 10 µM. 310,000 tested, 0.35% active;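 active means fluorescence ratio B-score, a plate-corrected score, at least three library SD, with initial intensity B-score within 5 SD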
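Medium – assay buffer, equal DMSO in all wells · Material – CHO-K1 cell line with stable KCNQ1 potassium channel expression · Signal – kinetic FluxOR thallium fluorescence, 10-s 1-Hz baseline, 110-s post-stimulus read · Compound – single concentration per compound, DMSO matched to controls · Schedule – 37 °C overnight plating, 90-min dark dye load, 20-min compound pretreatment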
Kir21 block: Kir2.1 (mouse) channel inhibition; P35561; HEK293-Kir2.1, FluxOR thallium flux fluorescence; stronger effect = lower value; B-score at 10 µM; 310,000 tested, 0.85% active; AID 1672;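 active means fluorescence ratio B-score at or below minus 3 SD of library scores, with starting-brightness B-score within 2 SD, cut at about -4.2 in these data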;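 further: channel flux triggered by added potassium and thallium sulfate stimulus; B-score of peak minus minimum fluorescence over baseline after thallium stimulus; more negative B-score means stronger Kir2.1 block with less thallium influx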
KCNK3 block: human KCNK3 channel inhibition, primary screen. CHO-KCNK3 thallium flux, FluxOR fluorescence; stronger effect = lower value. B-score at 10 µM. 340,000 tested, 0.84% active. O14649;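 active means B-score under library mean minus 4 SD, starting fluorescence ratio at most library mean plus 5 SD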;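 further: more negative B-score means stronger inhibition of thallium flux through KCNK3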
KCNK9 block conf: human KCNK9 inhibitor confirmation. shares compounds with KCNK9 inh. HEK293 KCNK9 cells, FluxOR thallium flux fluorescence. inhibition, % at 10 µM. 4,900 tested, 43% active. AID 492992;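 active means thallium signal inhibited by more than 5 SD of the compound-free buffer control wells, on both duplicate plates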;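 further: 0% = assay buffer control wells without compound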
Kir21 sel: mouse Kir2.1 off-target activity of KCNK9 modulators | shares compounds with KCNK9 inh | Kir2.1 cells, FluxOR thallium flux fluorescence | inhibition, % at 10 µM | 4,900 tested, 4% active | AID 492993;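 active means thallium signal drop more than 5 SD beyond the mean of the no-compound control wells, seen in both duplicate plates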;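 further: signal is fluorescence rise after thallium addition divided by baseline fluorescence; plate controls were assay buffer only for no effect and full block by chlorpromazine control for full effect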
HEK293 Tl ctr: second counter-screen for KCNK9 modulators: effect in non-induced cells. non-induced KCNK9-HEK293, FluxOR thallium flux. shares compounds with KCNK9 inh. inhibition, % at 10 µM. AID 492997. 4,900 tested, 40% active;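 active means thallium signal drop beyond 5 SD of the untreated control mean, on both duplicate plates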;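 further: plate controls were buffer only IC0 wells for no effect and SID17386958 at its maximal inhibitory level for full effect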
Numbers without * were called inactive; i = inactive; x = no result given.

SMILES | hERG protect | KCNQ1 block | KCNK9 inh | KCNQ1 act | Kir21 block | KCNK3 block | KCNK9 block conf | Kir21 sel | HEK293 Tl ctr
O=C(O)Cn1c(=O)c2c3c(sc2n(Cc2ccc(Cl)cc2Cl)c1=O)CCCC3 | -10 | i | i | i | 0.7 | i | x | x | x
COc1cccc(CNC(=O)c2cccc(NC(=O)C3=C(C)OCCS3)c2)c1 | -13 | i | -8.9* | i | 1.5 | i | 50%* | i | i
S=C(NCCc1ccccc1)N1CCN(Cc2ccc(Cl)c(Cl)c2)CC1 | -5 | i | i | i | 0.33 | i | i | i | 25%*
O=C(CCCSCCCC(=O)NN=Cc1ccccc1)NN=Cc1ccccc1 | x | x | x | x | x | i | x | x | x
COc1cccc(Oc2ccc(S(=O)(=O)N3CCOCC3)cc2[N+](=O)[O-])c1 | x | x | x | x | x | i | x | x | x
NC(=O)c1ccsc1NC(=O)COC(=O)c1cc(Cl)ccc1O | -18 | i | i | i | -0.02 | i | x | x | x
COc1ccc(C(=O)C2CCCN(C(=O)c3cccnc3OC)C2)c(C)c1 (stereo not drawn) | -12 | i | i | i | 2.5 | i | i | i | i
Cc1ccc(SCc2cc(=O)[nH]c(/N=C(\N)Nc3ccc(C)c(C)c3)n2)cc1 | -9 | i | i | i | -0.11 | i | i | i | i
Cc1ccc(NC(=O)C(=O)NCC2CCCN2S(=O)(=O)c2cccs2)c(C)c1 (stereo not drawn) | -14 | i | i | i | -0.68 | i | x | x | x
COc1ccc(NC(=O)Nc2ccc(C(=O)N3CCOCC3)cc2)c(OC)c1 | -5 | i | i | i | 0.73 | i | x | x | x
NC(=O)c1ccc(NC(=O)CN2CCN(Cc3ccccc3)CC2)cc1 | -2 | i | i | i | 0.53 | i | x | x | x
O=C(CCN1C(=O)C2CC=CCC2C1=O)Nc1nc(-c2ccc(F)c(F)c2)cs1 (stereo not drawn) | x | x | x | x | x | i | x | x | x
CCOc1ccccc1N1CCN(C(=O)c2cc3cc(OC)ccc3[nH]2)CC1 | -4 | i | i | i | 0.3 | i | i | i | i
COC(=O)CCCC(=O)N1CCCC(C(=O)c2ccc(OC)cc2C)C1 (stereo not drawn) | 0 | i | i | i | -0.48 | i | i | i | i
CCC(c1nnnn1CCc1ccccc1)N(Cc1ccco1)Cc1cc2cccc(C)c2[nH]c1=O (stereo not drawn) | -12 | 7* | -10* | i | -1.7 | i | 33%* | i | 30%*
CC(=O)NN1C(=O)/C(=C/c2ccc(Br)o2)SC1=S | -10 | i | i | i | -0.88 | i | x | x | x
CC(C)(C)C(=O)Cn1c(=N)n(Cc2ccccc2Cl)c2ccccc21 | -8 | i | i | i | -0.28 | i | x | x | x
CN(C)C(C)(C)C#CCCCCC#CC(C)(C)N(C)C | x | x | x | x | x | i | x | x | x
Cc1cccc(C(=O)NNC(=S)NC(=O)c2cccs2)c1 | -4 | i | i | i | 0.93 | i | x | x | x
CC(C)[C@@H]1CC[C@@H](C)C[C@H]1OC(=O)C[n+]1cc(-c2ccc(Cl)cc2)n2c1CCCCC2 | -26 | i | -13* | i | -8.1* | i | 60%* | 70%* | i
COc1ccc2c(c1)-c1c(ssc1=S)C(C)(C)N2C(=O)CSC1=NCCS1 | -11 | i | -12* | i | -0.03 | i | 46%* | i | 38%*
Cc1ccc(-n2c(C)nc3c(cnn3-c3ccc(C)c(C)c3)c2=O)cc1C | -11 | i | i | i | 0.08 | i | i | i | i
Cc1ccc(OCC(=O)NNC(=O)C2CSC3(C)CCC(=O)N23)cc1C (stereo not drawn) | x | x | x | x | x | i | x | x | x
Cc1ccccc1N1C(=O)c2cccc3c(N(C)CCO)ccc(c23)C1=O | -32 | i | i | i | -7.3 | i | x | x | x
COc1ccc(C(=O)OCC(=O)N2CCC(C)CC2)cc1S(=O)(=O)N1CCOCC1 | x | x | x | x | x | i | x | x | x
SMILES | hERG protect | KCNQ1 block | KCNK9 inh | KCNQ1 act | Kir21 block | KCNK3 block | KCNK9 block conf | Kir21 sel | HEK293 Tl ctr
COc1ccc2c(c1)c(CC(=O)OCC(=O)N(C)C)c(C)n2C(=O)c1ccc(Cl)cc1 | -7 | i | i | i | 0.71 | i | x | x | x
COc1ccc(/C(C)=N/NC(=O)CNC(=O)/C=C\c2ccco2)cc1 | -9 | i | i | i | 0.04 | i | x | x | x
COC(=O)Cc1c(C)c2ccc(OCC(=O)NC3CCS(=O)(=O)C3)cc2oc1=O (stereo not drawn) | -10 | i | i | i | -0.21 | i | x | x | x
C/C(=N\NC(=O)c1c(Cl)cnn1C)c1ccc(NC(=O)c2ccncc2)cc1 | -6 | i | i | i | 1.8 | i | x | x | x
Cc1[nH]n2c(=O)cc(C(C)C)nc2c1-c1ccccc1 | -3 | i | i | i | -0.85 | i | x | x | x
Cc1ccc(SCC(=O)O/N=C(\N)c2cccc([N+](=O)[O-])c2)cc1 | -8 | i | i | i | 0.04 | i | i | i | 28%*
CCCCOc1ccc(/C=N/NC(=O)c2csc(C)c2C)cc1 | -3 | i | i | i | 0.83 | i | i | i | i
O=C(O)CN1C(=O)/C(=C\C(Br)=C\c2ccccc2)SC1=S | -17 | i | i | i | -2.3 | i | x | x | x
CN1CCN(C2=C(Cl)C(=O)C(c3cnc(N4CCCCC4)s3)=C(Cl)C2=O)CC1 | -48 | 16* | -17* | i | -1.8 | i | i | i | 38%*
Nc1ncnc(N2CCOCC2)n1 | x | x | x | x | x | i | x | x | x
COc1ccc(-c2c(C)[nH]n3c(=O)c(Cc4ccccc4)c(C)nc23)cc1 | -7 | i | i | i | 0.04 | i | x | x | x
CCC(c1nnnn1C(C)(C)C)N(Cc1ccco1)Cc1cc2cccc(C)c2[nH]c1=O (stereo not drawn) | -5 | i | i | i | -0.39 | i | x | x | x
O=C(Nc1ccncc1)c1ccc(Cl)c(S(=O)(=O)N2CCCCC2)c1 | -15 | i | i | i | -1.5 | i | x | x | x
